Results: article PMC3793015 (Journal of agricultural and food chemistry, 2013)

How the values were obtained:
RAW 264.7 = assay: Cytotoxicity of α-MG; assay type: cell-based, murine; settings: read-out: IC50 (cytotoxicity); RAW 264.7, 24 h, 10% FBS delivery
Outline: (§1)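 Cytotoxicity was judged by phase-contrast morphology and MTT reduction to formazan after exposure to increasing compound concentrations. Exposure was 24 h for RAW 264.7, MDM, HepG2 and HT-29, 8 h for PMA-differentiated THP-1, and 4 h for differentiated Caco-2. Delivery was DMSO into 10% FBS medium for RAW 264.7, THP-1 and HepG2; FBS-complexed compound at 10% FBS in RPMI 1640 for MDM; Tween 40 micelles for Caco-2 and HT-29.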

THP-1 = assay: Cytotoxicity of α-MG; assay type: cell-based, human; settings: read-out: IC50 (cytotoxicity); THP-1, 8 h, 10% FBS delivery
Outline: as §1

HepG2 = assay: Cytotoxicity of α-MG; assay type: cell-based, human; settings: read-out: IC50 (cytotoxicity); HepG2, 24 h, 10% FBS delivery
Outline: as §1

Caco-2 = assay: Cytotoxicity of α-MG; assay type: cell-based, human; settings: read-out: IC50 (cytotoxicity); Caco-2, 4 h, Tween 40 delivery
Outline: as §1

HT-29 = assay: Cytotoxicity of α-MG; assay type: cell-based, human; settings: read-out: IC50 (cytotoxicity); HT-29, 24 h, Tween 40 delivery
Outline: as §1

[1] = tested on: IL-8 secretion by macrophage-like THP-1 cells; assay: IL-8 secretion; assay type: cell-based, human
Outline: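 THP-1 cells, differentiated with 100 nM PMA for 48 h, were pretreated with compound added as a DMSO stock to 10% FBS medium, then stimulated with E. coli O111:B4 LPS. Supernatant IL-8 was measured by ELISA in LPS-treated and unstimulated cultures.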

[2] = tested on: TNF-α secretion by MDM cells; assay: TNF-α secretion; assay type: cell-based, human
Outline: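 Primary macrophages came from buffy-coat monocytes (Ficoll, clumping), differentiated 6 days with 50 ng/mL M-CSF (97% pure by CD14/CD11b). Compound was delivered in FBS at 10% FBS in RPMI 1640. Cells were then stimulated with E. coli O111:B4 LPS or left unstimulated. Secreted TNF-α was quantified by ELISA.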

[3] = tested on: TNF-α secretion by HepG2 cells; assay: TNF-α secretion; assay type: cell-based, human
Outline: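 HepG2 monolayers, 2 days post-confluence, were pretreated with compound (DMSO stock into 10% FBS medium) and then stimulated with phorbol 12-myristate 13-acetate. Secreted TNF-α was quantified by ELISA in activated and nonactivated cultures.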

[4] = tested on: IL-8 secretion by enterocyte-like Caco-2 cells; assay: IL-8 secretion into basolateral medium; assay type: cell-based, human
Outline: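 Caco-2 monolayers were differentiated 21–25 days post-confluence on Transwell inserts. Compound in Tween 40 micelles went into the apical compartment, and IL-1β was added basolaterally. IL-8 in basolateral medium was measured by ELISA, with and without IL-1β.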

[5] = tested on: IL-8 secretion by colonic HT-29 cells; assay: IL-8 secretion; assay type: cell-based, human
Outline: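 HT-29 monolayers, 2 days post-confluence, were pretreated with compound delivered in Tween 40 micelles. Activation used LPS from E. coli O111:B4. IL-8 secreted into the medium was quantified by ELISA, in both activated and nonactivated cultures.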

RAW 264.7 cells = assay: Cellular uptake and metabolism of α-MG; assay type: in vitro ADME, murine
Outline: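 RAW 264.7 cells, 2 days post-confluence, received 7.7 μM compound (DMSO stock into 10% FBS medium) for 24 h. LPS-activated cultures had 5 ng/mL LPS for 4 h, then a PBS wash, before compound. Cells and medium were collected together because some cells were nonadherent. Samples were extracted and analysed by RP-HPLC for free and glucuronidated/sulfated xanthones, as % of initial concentration.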

THP-1 cells = assay: Cellular uptake and metabolism of α-MG; assay type: in vitro ADME, human
Outline: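 THP-1 monocytes were differentiated with 100 nM PMA for 48 h, then exposed 24 h to 5.2 μM compound (DMSO stock into 10% FBS medium). Activated cultures were pre-exposed to 5 ng/mL LPS for 4 h and washed with PBS. Spent medium and cells were collected separately, extracted and analysed by RP-HPLC for free and glucuronidated/sulfated xanthones. Amounts are % of initial compound; mean ± SD, n ≥ 5.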

HT-29 cells = assay: Cellular uptake and metabolism of α-MG; assay type: in vitro ADME, human
Outline: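 HT-29 monolayers, 2 days post-confluence, given 8.5 μM compound in Tween 40 micelles in medium for 24 h. Activated cultures had 800 ng/mL LPS for 4 h, then a PBS wash, before compound. Spent medium and cells were collected separately, extracted and analysed by RP-HPLC, including glucuronide/sulfate conjugates. Xanthones were identified by retention time and UV spectrum and quantified against five-point mangostin standard curves. Results are given as % of initial compound; mean ± SD, n ≥ 5.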

[6] = RAW 264.7, combined medium and cells, 7.7 μM, 24 h
[7] = 24 h after addition of α-MG, control cultures, nd: not detected

## COc1c(O)cc2oc3cc(O)c(CC=C(C)C)c(O)c3c(=O)c2c1CC=C(C)C [α-MG, α-mangostin]
RAW 264.7
  IC50: 23 µM
THP-1
  IC50: 23 µM
HepG2
  IC50: 25 µM
Caco-2
  IC50: > 80 µM
HT-29
  IC50: 180 µM
[1]; activated THP-1, 10 μM pretreatment 4 h, LPS 0.1 ng/mL 4 h
  inhibition of IL-8 chemokine secretion: 30–40%
[1]; nonactivated THP-1 cultures
  effect on secretion of IL-8: not altered
[2]; 0.7 μM, LPS-treated MDM, p > 0.05, data not shown
  TNF-α secretion in absence vs presence of α-MG: similar
[2]; 0.7 μM, nonactivated MDM, p < 0.05, data not shown
  effect on TNF-α secretion: increased
[2]; MDM, 4.5 μM pretreatment 4 h, LPS 100 ng/mL 10 h
  increase of LPS-stimulated secretion of TNF-α: more than 50%
[2]; nonactivated MDM cultures
  effect on basal secretion of TNF-α: more than doubled
[3]; PMA-activated HepG2, 7 μM pretreatment 16 h, PMA 50 ng/mL 4 h
  attenuation of TNF-α secretion: 22%
[3]; nonactivated HepG2 cultures
  effect on secretion of TNF-α: not altered
[4]; activated Caco-2, 15 μM pretreatment 4 h, IL-1β 5 ng/mL 16 h
  inhibition of IL-8 chemokine secretion: 30–40%
[4]; nonactivated Caco-2 cultures
  effect on secretion of IL-8: not altered
[5]; activated HT-29, 10 μM pretreatment 1 h, LPS 100 ng/mL 16 h
  inhibition of IL-8 chemokine secretion: 30–40%
[5]; nonactivated HT-29 cultures
  effect on basal secretion of IL-8: more than doubled
RAW 264.7 cells; RAW 264.7, 24 h incubation
  recovery of α-MG: 80 ± 6%
RAW 264.7 cells; RAW 264.7, LPS treatment, data not shown
  ratio of free to conjugated xanthones, activated vs control: increased
RAW 264.7 cells; [6]
  free α-MG, of initial concentration: 18 ± 3%
  glucuronidated/sulfated conjugates, of initial concentration: 61 ± 6%
THP-1 cells; 0 h, amount of α-MG at start
  xanthone in media, THP-1: 33710 ± 161 pmol/dish
THP-1 cells; 0 h, control cultures
  intracellular profile table, α-MG at 0 h, THP-1: 33710 ± 161 pmol/dish
THP-1 cells; [7]
  intracellular xanthone, THP-1: 11439 ± 995 pmol/dish
THP-1 cells; THP-1, 5 ng/mL LPS 4 h before α-MG, 24 h, p < 0.05
  intracellular ratio of free to conjugated xanthones, activated vs control: increased
THP-1 cells; THP-1, 5.2 μM, 24 h, control
  free xanthones in cells, of initial α-MG: 20 ± 4%
  free xanthones in spent medium, of initial α-MG: 40 ± 1%
  phase II conjugates in cells, of initial α-MG: 14 ± 3%
THP-1 cells; THP-1, 24 h incubation
  recovery of xanthones, of α-MG added: 75 ± 6%
HT-29 cells; 0 h, amount of α-MG at start
  xanthone in media, HT-29: 16517 ± 373
HT-29 cells; 0 h, control cultures
  intracellular profile table, α-MG at 0 h, HT-29: 16517 ± 373
HT-29 cells; [7]
  intracellular xanthone, HT-29: 807 ± 178
HT-29 cells; HT-29, 800 ng/mL LPS 4 h before α-MG, 24 h, p < 0.05
  ratio of free to conjugated xanthones in medium, activated vs control: increased
HT-29 cells; HT-29, 8.5 μM, 24 h, control
  free xanthones in medium, of initial α-MG: 7 ± 2%
  nonconjugated xanthones in cells: only traces
  phase II conjugates in cells, of α-MG added: 5 ± 1%
  phase II conjugates in medium, of α-MG added: 42 ± 3%
HT-29 cells; HT-29, 24 h incubation
  recovery of α-MG: 54 ± 4%
